Results: ChEMBL document CHEMBL5033992, “Discovery and Synthesis of a Pyrimidine-Based Aurora Kinase Inhibitor to Reduce Levels of MYC Oncoproteins” (J Med Chem, 2021)
Blank lines part the entries; values can stand above or below the molecule they belong to. Calls of active or inactive are those of the source. The rule behind the calls is not given here.

Tests used:
[1] = target: Aurora kinase B (Homo sapiens) (UniProt Q96GD4); test: Inhibition of Aurora B phosphorylation in human NCI-H82 cells assessed as reduction in phosphorylation at Thr 232 residue at 50 to 1000 nM after 24 hrs by Western blot analysis; format: cell-based; settings: dose 50-1000 nM
Chain of Aurora kinase B (Homo sapiens) (Q96GD4 whole entry): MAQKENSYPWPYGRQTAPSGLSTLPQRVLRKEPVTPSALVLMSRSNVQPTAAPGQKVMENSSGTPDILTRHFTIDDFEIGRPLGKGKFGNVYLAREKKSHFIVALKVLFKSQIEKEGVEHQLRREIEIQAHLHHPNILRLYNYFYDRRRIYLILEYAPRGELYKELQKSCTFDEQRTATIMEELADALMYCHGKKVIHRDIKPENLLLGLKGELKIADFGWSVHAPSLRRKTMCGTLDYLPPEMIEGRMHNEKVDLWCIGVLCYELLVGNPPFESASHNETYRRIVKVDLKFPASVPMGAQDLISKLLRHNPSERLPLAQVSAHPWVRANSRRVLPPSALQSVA
Procedure, shortened: (§1)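 Cells treated with compound at various concentrations for 24 h, then washed in PBS, lysed in Laemmli buffer and boiled 10 min. Lysates run on SDS-PAGE, transferred to PVDF and probed with antibodies, then AP- or HRP-conjugated secondaries with chemiluminescent detection. Loading control β-actin. NCI-H82 grown in RPMI1640 and SK-N-BE(2) in MEM, each with 10% FBS. Relative levels quantified from triplicate experiments.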

NCI-H82 [2] = test: Inhibition of Histone H3 phosphorylation in human NCI-H82 cells assessed as reduction in phosphorylation at Ser 10 residue at 50 to 1000 nM after 24 hrs by Western blot analysis; format: cell-based; settings: dose 50-1000 nM; procedure, shortened: as §1
[3] = target: Aurora kinase B (Homo sapiens) (UniProt Q96GD4); test: Inhibition of Aurora B phosphorylation in human SKNBE2 cells assessed as reduction in phosphorylation at Thr 232 residue at 50 to 1000 nM after 24 hrs by Western blot analysis; format: cell-based; settings: dose 50-1000 nM; procedure, shortened: as §1
SKNBE2 = test: Inhibition of Histone H3 phosphorylation in human SKNBE2cells assessed as reduction in phosphorylation at Ser 10 residue at 50 to 1000 nM after 24 hrs by Western blot analysis; settings: dose 50-1000 nM; procedure, shortened: as §1
NCI-H82 [4] = test: Down regulation of Cyclin B1 expression in human NCI-H82 cells at 50 to 1000 nM after 24 hrs by Western blot analysis; format: functional, cell-based; settings: dose 50-1000 nM; procedure, shortened: as §1
SK-N-BE(2) [5] = test: Down regulation of Cyclin B1 expression in human SKNBE2 cells at 50 to 1000 nM after 24 hrs by Western blot analysis; format: functional, cell-based; settings: dose 50-1000 nM; procedure, shortened: as §1
NCI-H526 = test: Growth inhibition of human NCI-H526 cells assessed as reduction in cell viability after 72 hrs by PrestoBlue Cell Viability assay; format: functional, cell-based; settings: NCI-H526, 72 h
Procedure, shortened: (§2)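 Cells seeded at 5000–10,000 per well; after 24 h, treated with an eight-point titration from 0 to 10 μM in triplicate. After 72 h exposure, viability read by PrestoBlue fluorescence, and IC50 computed from the titration. SCLC lines grown in RPMI1640 and SK-N-BE(2) in MEM, each with 10% FBS.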

NCI-H209 = test: Growth inhibition of human NCI-H209 cells assessed as reduction in cell viability after 72 hrs by PrestoBlue Cell Viability assay; format: functional, cell-based; settings: NCI-H209, 72 h; procedure, shortened: as §2
[6] = Growth inhibition of human NCI-H841 cells assessed as reduction in cell viability after 72 hrs by PrestoBlue Cell Viability assay; format: functional, cell-based; settings: NCI-H841, 72 h; procedure, shortened: as §2
NCI-H82 [7] = test: Down regulation of cMYC protein expression level in human NCI-H82 cells at 1 uM incubated for 2 to 4 hrs in presence of MG132 by Western blot analysis; format: functional, cell-based; settings: time 2-4 hrs
NCI-H82 [8] = test: Induction of cell cycle arrest in human NCI-H82 cells at 1 uM after 24 hrs by Propidium iodide staining based flow cytometric analysis; format: functional
[9] = Half life in ICR mouse at 2 mg/kg, iv measured up to 24 hrs by LC-MS/MS analysis; format: ADME, organism-based; settings: in vivo
[10] = Clearance in ICR mouse at 2 mg/kg, iv measured up to 24 hrs by LC-MS/MS analysis; format: ADME, organism-based; settings: in vivo
[11] = Volume of distribution at steady state in ICR mouse at 2 mg/kg, iv measured up to 24 hrs by LC-MS/MS analysis; format: ADME, organism-based; settings: in vivo, read-out: Vdss
[12] = AUC (0 to inf) in ICR mouse at 2 mg/kg, iv measured up to 24 hrs by LC-MS/MS analysis; format: ADME, organism-based; design: route intravenous, dose 2 mg/kg, time <=24; settings: ICR, in vivo
[13] = Half life in ICR mouse at 10 mg/kg, po measured up to 24 hrs by LC-MS/MS analysis; format: ADME, organism-based; settings: in vivo
[14] = Cmax in ICR mouse at 10 mg/kg, po measured up to 24 hrs by LC-MS/MS analysis; format: ADME, organism-based; design: route oral, dose 10 mg/kg, time <=24; settings: in vivo
[15] = Tmax in ICR mouse at 10 mg/kg, po measured up to 24 hrs by LC-MS/MS analysis; format: ADME, organism-based; settings: in vivo
[16] = AUC (0 to inf) in ICR mouse at 10 mg/kg, po measured up to 24 hrs by LC-MS/MS analysis; format: ADME, organism-based; design: route oral, dose 10 mg/kg, time <=24; settings: in vivo
[17] = Oral bioavailability in ICR mouse at 10 mg/kg measured up to 24 hrs by LC-MS/MS analysis; format: ADME, organism-based; settings: in vivo
[18] = Toxicity in athymic nu/nu nude mouse xenografted with NCI-H446 cells assessed as reduction in body weight at 50 mg/kg, iv administered at 5 on-2-off for 2 to 4 weeks relative to control; format: organism-based; design: scale not given: the % may be the effect or the level left; settings: in vivo, time 2-4 weeks
Procedure, shortened: (§3)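 Male athymic nu/nu mice, 6 weeks old, inoculated subcutaneously with 1 × 10⁶ NCI-H446 cells in saline with 50% Matrigel. Dosing IV or oral, vehicle 5% dimethylacetamide/95% PEG400, on a 5-on-2-off schedule for 2–4 weeks once tumors reached ≥200 mm³. Caliper volume = length × width²/2; tumors and body weight measured at least twice weekly. ANOVA with Student–Newman–Keuls, P < 0.05.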

[19] = target: T1, Aurora kinase A (Homo sapiens) (UniProt O14965); settings: NCI-H82, dose 50-1000 nM, time 24.0 hrs
T1 sequence (whole entry): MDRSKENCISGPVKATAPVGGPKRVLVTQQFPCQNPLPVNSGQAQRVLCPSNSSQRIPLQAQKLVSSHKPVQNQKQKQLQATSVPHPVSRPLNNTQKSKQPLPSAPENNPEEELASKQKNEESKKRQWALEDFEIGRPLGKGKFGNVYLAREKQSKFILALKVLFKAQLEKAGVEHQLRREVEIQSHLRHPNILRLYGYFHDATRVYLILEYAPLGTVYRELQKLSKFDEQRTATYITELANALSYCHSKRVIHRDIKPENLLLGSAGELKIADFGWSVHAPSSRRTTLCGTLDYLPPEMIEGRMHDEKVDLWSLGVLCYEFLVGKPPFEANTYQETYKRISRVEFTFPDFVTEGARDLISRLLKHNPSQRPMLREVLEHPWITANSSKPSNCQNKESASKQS

[20] = target: T1, Aurora kinase A (Homo sapiens); settings: SKNBE2, dose 50-1000 nM, time 24.0 hrs
SK-N-BE(2) [21] = test: Growth inhibition of human SKNBE2 cells assessed as reduction in cell viability after 24 hrs by PrestoBlue Cell Viability assay; settings: SKNBE2, 24 h
NCI-H446 [22] = test: Anti-tumor activity against human NCI-H446 cells xenografted in athymic nu/nu nude mouse assessed as reduction in tumor volume at 50 to 100 mg/kg, po administered at 5 on-2-off for 2 to 4 weeks; format: functional, organism-based; settings: dose 50-100 mg/kg, time 2-4 weeks; procedure, shortened: as §3
NCI-H446 [23] = test: Anti-tumor activity against human NCI-H446 cells xenografted in athymic nu/nu nude mouse assessed as reduction in tumor volume at 50 mg/kg, po administered at 5 on-2-off for 3 weeks and further dosed 100 mg/kg, po for 4 th week relative to control; format: functional, organism-based; settings: time 4.0 weeks; procedure, shortened: as §3
[24] = Toxicity in athymic nu/nu nude mouse xenografted with NCI-H446 cells assessed as reduction in body weight at 50 to 100 mg/kg, po administered at 5 on-2-off for 2 to 4 weeks relative to control; format: organism-based; design: scale not given: the % may be the effect or the level left; settings: in vivo, dose lower 50 mg/kg, time lower 2 weeks, dose upper 100 mg/kg, time upper 4 weeks; procedure, shortened: as §3
[25] = Toxicity in athymic nu/nu nude mouse xenografted with NCI-H446 cells assessed as reduction in body weight 50 mg/kg, po administered at 5 on-2-off for 3 weeks and further dosed 100 mg/kg, po for 4 th week relative to control; format: organism-based; design: scale not given: the % may be the effect or the level left; settings: in vivo, 672 h, at 50 to 100 mg/kg, dose 50-100 mg/kg, time 4 weeks; procedure, shortened: as §3
NCI-H446 [26] = test: Effect on cMYC protein expression level in human NCI-H446 cells xenografted in athymic nu/nu nude mouse at 100 mg/kg, po measured upto 24 hrs by western blot analysis relative to control; settings: time hrs <=24
NCI-H446 [27] = test: Induction of apoptosis in human NCI-H446 cells xenografted in athymic nu/nu nude mouse assessed as increase in cleaved CASP3 protein expression level at 100 mg/kg, po measured up to 24 hrs by IHC analysis; settings: time hrs <=24
NCI-H446 [28] = test: Induction of apoptosis in human NCI-H446 cells xenografted in athymic nu/nu nude mouse assessed as increase in cleaved PARP1 protein expression level at 100 mg/kg, po measured up to 24 hrs by Western blot analysis; settings: time hrs <=24
[29] = Inhibition of Histone H3 phosphorylation in human NCI-H446 cells xenografted in assessed as reduction in phosphorylation at Ser 10 residue at 100 mg/kg, po measured upto 8 hrs by western blot analysis relative to control

inhibition [1]: Dose-Dependent Effect | inhibition [3]: Dose-Dependent Effect | IC50 (NCI-H526): < 100 nM | IC50 (NCI-H209): 20.7 nM | half-life [9]: 4 h | clearance [10]: 53.7 mL/min/kg | Vd [11]: 11.3 L/kg | AUC(0-inf) [12]: 703 ng·h/mL | half-life [13]: 1.6 h | Cmax [14]: 395 ng/mL | Tmax [15]: 1 h | AUC(0-inf) [16]: 533 ng·h/mL | bioavailability [17]: 16.8% | inhibition [19]: Dose-Dependent Effect | inhibition [20]: Dose-Dependent Effect | IC50 (SK-N-BE(2) [21]): 1 nM
Compound: CCN1CCN(c2cc(Nc3cc(C)[nH]n3)nc(N[C@H]3CCN(C(=O)c4ccc(Cl)cc4F)C3)n2)CC1
inhibition (NCI-H82 [2]): Active | inhibition (SKNBE2): Active | Activity (NCI-H82 [4]): Active | Activity (SK-N-BE(2) [5]): Active | IC50 [6]: 2090 nM | Activity (NCI-H82 [7]): inactive | Activity (NCI-H82 [8]): Active | Activity [18]: < 5%

half-life [9]: 4.8 h | clearance [10]: 21.3 mL/min/kg | Vd [11]: 3.4 L/kg | AUC(0-inf) [12]: 1410 ng·h/mL | half-life [13]: 2.7 h | Cmax [14]: 2080 ng/mL | Tmax [15]: 0.3 h | AUC(0-inf) [16]: 4400 ng·h/mL
Compound: CCC(=O)n1nc(C)cc1Nc1cc(N2CCN(CC)CC2)nc(N[C@H]2CCN(C(=O)c3ccc(Cl)cc3F)C2)n1
Activity (NCI-H446 [22]): Dose-Dependent Effect | Activity (NCI-H446 [23]): Active | Activity [24]: < 5% | Activity [25]: < 5% | Activity (NCI-H446 [26]): Active | Activity (NCI-H446 [27]): Active | Activity (NCI-H446 [28]): Active | inhibition in vivo at 100 mg/kg [29]: > 90%
